High-throughput results as filed in PubChem BioAssay.
Shown is part of a subset that was picked to be rich in hits.
UPR CHOP act – apoptotic UPR (CHOP) activation | CHO-CHOP luciferase reporter, luminescence; percent of tunicamycin response over DMSO baseline | activation, % at 10 µM | hit rate 0.34% among 330,000;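 active = at 10 µM dose, activation of 40% or more, normalized to positive control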
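Test system: CHO CHOP reporter cells. Input: 500 CHO-CHOP cells per well. Medium: F12 with 10% FBS. Technique: luciferase luminescence. Measure: percent activation relative to tunicamycin control. Dosing: 10 µM compound, 0.5% DMSO. Timing: 16-18 h cell attachment, then 6 h compound exposure, 37 °C.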
CHOP inhibitor – blocks CHOP induction under ER stress; CHO-K1 CHOP-promoter luciferase, tunicamycin-induced, 15-18 h; inhibition, % at 10 µM; hit rate 3.8% among 220,000;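 active = compounds that reduced the stress-induced luciferase reporter signal by more than about 70% of percent inhibition, limit read from the data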
XBP1 UPR activ – activators of adaptive arm of unfolded protein response (XBP1). CHO-XBP1 luciferase reporter, IRE1-XBP1 UPR activation, luminescence; percent of tunicamycin response, DMSO as zero. activation, % at 20 µM. hit rate 0.33% among 330,000;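 active = versus positive control, 20 µM dose yields 30% or more activation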
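Test system: CHO-XBP1 luciferase reporter cells | Buffer or medium: Serum-containing F12 medium, 10% FBS | Schedule: 6 h compound exposure at 37 °C, 5% CO2 | Detection: Steady-Glo luciferase glow luminescence, 10 min after reagent addition | Read-out basis: Activation, % of tunicamycin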
PvdQ acylase – blocks Pseudomonas aeruginosa PvdQ acylase activity. purified PvdQ acylase, fluorescence plate reader. inhibition, % at 10 µM. hit rate 0.063% among 340,000. AID 488965; in the data active = inhibition above about 30%, passing the limit was not always enough
A number is an active result; . = inactive; / = not tested or not shown.

SMILES	UPR CHOP act	CHOP inhibitor	XBP1 UPR activ	PvdQ acylase
COc1nc(N/N=C/c2ccc(-c3cccc([N+](=O)[O-])c3)o2)nc(N2CCOCC2)n1	/	71	/	/
O=C(CN1C(=O)C2CCCCC2C1=O)Nc1cc(C(F)(F)F)ccc1N1CCCC1 (stereo not given)	.	/	.	.
O=C1CCCN1c1ccc(S(=O)(=O)N2CCCCC2)cc1	.	/	.	.
C=C(C)c1cccc(C(C)(C)NC(=O)Nc2ccc(C)cn2)c1	.	.	.	.
O=C(COC(=O)CCN1C(=O)/C(=C\C=C\c2ccccc2)SC1=S)Nc1cc(F)ccc1F	.	77	.	.
CC(=O)OC1COC(OC2C(O)C(C)OC(OC3C(OC4CCC5(C)C(CCC6(C)C5CC=C5C7CC(C)(C)CCC7(C(=O)O)CCC56C)C4(C)CO)OCC(O)C3O)C2O)C(O)C1OC(C)=O (stereo not given)	.	92.5	.	/
C=CCSc1nc2c(cnn2-c2ccccc2)c(=O)n1N	.	.	.	/
c1ccc(-n2ncc3c(N4CCN(CCOc5cccc6ccccc56)CC4)ncnc32)cc1	.	.	.	.
O=c1c2c(nc3cc(-c4ccc(Br)cc4)[nH]n13)CCCC2	.	73	.	.
COC(=O)c1cc(N=Cc2c(O)c3ccccc3oc2=O)cc(C(=O)OC)c1	.	/	.	.
Cc1cc(Cl)ccc1Oc1nc(-c2ccc(F)cc2)ccc1C#N	.	.	.	.
Cc1cccc(N(C(=O)CCC(=O)Nc2nccs2)C(C(=O)NC(C)(C)C)c2ccc(O)cc2)c1 (stereo not given)	.	.	.	.
CCOC(=O)C1(CCOC)CCN(Cc2nc(C(C)C)cs2)CC1	.	.	.	.
COc1cc(NS(=O)(=O)c2ccc(Cl)cc2)c(C(=O)O)cc1OC	.	.	.	.
COC(=O)c1ccc2c(=O)n(Cc3ccco3)c(SCC(=O)Nc3ccccc3Cl)nc2c1	.	.	.	.
Cc1noc(C)c1-c1ccc2ncnc(NCC3CCCCN3C)c2c1 (stereo not given)	.	/	.	.
CC(C)(C)NC(=O)C(OC(=O)c1cccs1)c1ccc(F)cc1 (stereo not given)	.	.	.	.
Cc1cc(C)cc(-c2nc(-c3ccncc3)no2)c1	.	84.5	.	.
Cc1ccc(-c2nc(N)n(C(=O)Cc3ccccc3)n2)cc1	.	86	.	.
CCOC(=O)c1oc2ccc(S(=O)(=O)n3nc(-c4ccccc4)cc3N)cc2c1C	.	85.2	.	.
C=C(C(=O)Oc1ccccc1C(C)(C)C)c1ccccc1	193	/	.	/
CCC(=O)Nc1cccc(NC(=S)NC(=O)c2cc3ccccc3o2)c1	.	94.1	.	.
Cc1ccc(-c2cc(C(=O)OCC(=O)Nc3cc(C)on3)c3ccccc3n2)c(C)c1	.	89.4	.	.
CC(CNC(=O)CCn1ccc2cc(S(=O)(=O)N3CCCC3)ccc21)c1ccccc1 (stereo not given)	.	/	.	.
COc1cccc(C(=O)NN2c3ccccc3CCc3ccccc32)c1	/	92.0	/	.
SMILES	UPR CHOP act	CHOP inhibitor	XBP1 UPR activ	PvdQ acylase
Cc1cccc(Cc2nnc(CCC(=O)N(C)C3CCOC3)o2)c1 (stereo not given)	.	.	.	.
Nc1nc(N)nc(-c2ccccc2O)n1	.	.	.	.
COc1cccc(/C=N/Nc2nc(-c3cccnc3)nc3ccccc23)c1	.	.	.	.
c1cnc(SCCOc2cccc3ccccc23)nc1	.	76.2	.	.
CCOc1ccc(OCC(=O)OCC(=O)Nc2ccccc2C#N)cc1	.	/	.	.
Cc1ccc(NC(=O)CN(C)C(=O)c2cccc(Br)c2)cc1	.	/	.	.
O=C(Cn1nnc(-c2ccccc2Cl)n1)N/N=C/c1ccc(-c2cccc(Cl)c2)o1	.	74	.	.
Cc1ccc(S(=O)(=O)Nc2cccc3ncccc23)cc1	.	.	.	.
CCOc1ccc(C2=Cc3cc(OC)c(OC)cc3C(=C(Cl)Cl)O2)cc1	/	.	/	/
CCc1nnc(NC(=O)[C@@H](NC(=O)c2cccc(S(=O)(=O)N(CC)CC)c2)C(C)C)s1	.	82.5	.	.
CCOC(=O)Cn1nnc2c(sc3nc4c(c(-c5ccc(Cl)cc5)c32)CCC4)c1=O	.	.	.	.
CCC(C)c1ccccc1NC(=O)Cc1coc2cc3c(cc12)CCC3 (stereo not given)	.	.	.	.
COc1ccc(-c2cc(C(=O)OCC(=O)Nc3cc(C)on3)c3ccccc3n2)cc1OC	.	88.4	.	.
Oc1ccc(CNc2ccccc2)c2cccnc12	.	.	.	.
Cc1cc(OCc2cn3cccnc3n2)ccc1Cl	.	.	.	.
O=C(COc1ccc(/C=N/NC(=O)c2ccccc2O)cc1)Nc1ccc([N+](=O)[O-])cc1	.	90.5	.	.
Cc1c(C(=O)C(=O)N2CC=C(c3ccccc3)CC2)c2ccccc2n1C	.	.	.	.
CCCCCc1cc(=O)oc2c(C(CCN3CCCC3)c3cc(OC)c(OC)c(OC)c3)c(OC)cc(OC)c12 (stereo not given)	.	.	.	.
COc1ccc(C(NC(=O)C(C)C)c2ccc3cccnc3c2O)cc1 (stereo not given)	.	79	.	.
Cc1ccc2[nH]c(=O)c(CN(Cc3ccccc3)Cc3nnnn3C3CCCC3)cc2c1	.	76	.	.
CC(/C=N/NC(=O)c1cc(-c2ccc(C)s2)[nH]n1)=C\c1ccccc1	.	96	.	.
O=C(Nc1cccc(Cl)c1)c1ccc(F)c(S(=O)(=O)N2CCN(c3ccccn3)CC2)c1	.	74	.	.
CC(C)Oc1ccc(/C=N/NC(=O)C2CCCN2S(=O)(=O)c2ccc(Cl)cc2)cc1 (stereo not given)	.	78.9	.	.
CCC(C)Oc1cccc(C(=O)Nc2ccccc2N2CCOCC2)c1 (stereo not given)	.	75.3	.	.
Cc1nc(NC(=O)/C=C/c2ccccc2)sc1C(=O)NCCO	.	.	.	.
SMILES	UPR CHOP act	CHOP inhibitor	XBP1 UPR activ	PvdQ acylase
Cc1sc(NC(=O)CN2CCOCC2)nc1-c1ccc2c(c1)CCN2S(=O)(=O)c1ccccc1	.	72.5	.	.
COc1cc(NS(=O)(=O)c2ccc(N/C=C(\C#N)c3nc4cc(Cl)ccc4o3)cc2)nc(OC)n1	.	91.8	.	.
Cc1ccsc1-c1nc(CSCC(=O)NCc2ccc3c(c2)OCO3)c(C)o1	.	81	.	.
CC(=O)/C(N=Nc1cccc(C(F)(F)F)c1)=C(\C)O	.	.	.	.
O=S(=O)(c1ccccc1)N1CCN=C1SCc1ccc(Cl)c(Cl)c1	.	72.0	.	.
COC(=O)c1ccc(CSc2nc3ccccc3o2)cc1	.	.	.	.
CN(C)CCCN(C(=O)c1ccc2c(c1)CCCC2)c1nc2ccc(Cl)cc2s1	.	89.9	.	.
COc1cc(NC(=O)c2cccs2)c(C(=O)OCC(=O)NCc2ccccc2)cc1OC	.	87.1	.	.
CSc1nc(-c2ccco2)nn1C(=O)c1ccccc1	.	.	.	.
COC(=O)c1c(NC(=O)CN2CCCc3ccccc32)sc(C)c1C	.	70.4	.	.
COc1cc2nc(NC(=O)c3ccc(Cl)cc3)[nH]c(=O)c2cc1OC	.	72.5	.	.
